Experiment [1] has as its system Rattus norvegicus. In words: Endosteal eroded surface measured Histomorphometrically after a dose of 6000 ug/kg in Tibial Diaphysis. Format: functional. The essentials:
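Tibial histomorphometry in 6-month-old rats, OVX 60 days before treatment, then daily injection for 60 days. Vehicle was acetate-buffered saline with methylcellulose and polyoxyethylenesorbitan monooleate. Rats received xylenol orange 90 mg/kg before treatment and calcein 10 mg/kg at 14 and 4 days pre-sacrifice. Rats were killed by cardiac puncture under ketamine/xylazine. Groups were compared with vehicle by ANOVA plus LSD test.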

The test system of experiment [2] is Rattus norvegicus. In words: Directly measured thickness measured using micro Computed Tomography(CT) after a dose of 6000 ug/kg in Vertebral Bone. It is filed as functional. The essentials: (§1)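 Micro-CT of the fifth lumbar vertebra, measuring cancellous bone volume and architecture. Rats were 6 months old, OVX 60 days before treatment, then dosed daily for 60 days. Test-agent doses were 10–3000 µg/kg, given as a once-daily subcutaneous injection; 6 mg/kg/day was given to the positive-control group. Groups were compared with vehicle by ANOVA plus LSD test.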

Experiment [3] deals with Rattus norvegicus. Nature of the experiment: Connectivity density measured using micro Computed Tomography(CT) after a dose of 6000 ug/kg in Vertebral Bone. It is filed as functional. The gist of the method:
as §1

Experiment [4] has as its system Rattus norvegicus. In words: Endosteal mineralizing surface measured Histomorphometrically after a does of 6000 ug/kg in Tibial Diaphysis. Format: functional.
Experiment [5] deals with Rattus norvegicus. In words: Derived trabecular thickness measured using micro Computed Tomography(CT) after a dose of 6000 ug/kg in Vertebral Bone. Format: functional, Trabecula. The essentials:
as §1

The subject of experiment [6] is Rattus norvegicus. In words: Bone Formation rate/bone measured Histomorphometrically after a dose of 6000 ug/kg in proximal tibial metaphysis. It is filed as functional. The gist of the method: (§2)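 Proximal tibial metaphysis, 1 to 4 mm distal to the growth plate–metaphyseal junction, assessed by histomorphometry in 6-month-old female rats. Rats were ovariectomized (OVX) 60 days before dosing, then given daily injections for 60 days. Fluorochrome labels were xylenol orange 90 mg/kg before treatment and calcein 10 mg/kg at 14 and 4 days before sacrifice. Groups were compared with vehicle by ANOVA plus LSD test.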

Experiment [7] concerns Rattus norvegicus. Nature of the experiment: Trabecular no measured Histomorphometrically after a dose of 6000 ug/kg in proximal tibial metaphysis. It is filed as functional, Trabecula. The essentials: (§3)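 A positive-control group of ovariectomized rats was injected daily at 6 mg/kg/day for 60 days, beginning 60 days post-surgery. Fluorochrome labels were xylenol orange (90 mg/kg) before treatment and calcein (10 mg/kg) 14 and 4 days before sacrifice. Histomorphometry covered the proximal tibial metaphysis 1-4 mm below the growth plate-metaphyseal junction.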

The test system of experiment [8] is Rattus norvegicus. In words: Marrow area measured Histomorphometrically after a dose of 6000 ug/kg in Tibial Diaphysis. Format: functional.
Experiment [9] has as its system Rattus norvegicus. Nature of the experiment: Bone Volume /Tissue Volume (%)measured using micro Computed Tomography(CT) after a dose of 6000 ug/kg in Vertebral Bone. It is filed as functional. The essentials: as §1
Experiment [10] concerns Rattus norvegicus. In words: Mineral apposition measured Histomorphometrically after a dose of 6000 ug/kg in proximal tibial metaphysis. Format: functional. The gist of the method: (§4)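 Positive-control arm: rats ovariectomized at six months, then from day 60 given PGE2 at 6 mg/kg/day for 60 days. Labels were xylenol orange 90 mg/kg before treatment and calcein 10 mg/kg 14 and 4 days before sacrifice. The tibia was read by fluorescent-light histomorphometry; metaphysis region 1–4 mm distal to the growth plate junction.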

Experiment [11] has as its system Rattus norvegicus. Nature of the experiment: Tissue area measured Histomorphometrically after a dose of 6000 ug/kg in Tibial Diaphysis. It is filed as functional. The essentials:
(§5)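 A positive-control group of ovariectomized rats was injected daily at 6 mg/kg/day for 60 days, starting 60 days after surgery. Xylenol orange (90 mg/kg) was given before treatment and calcein (10 mg/kg) 14 and 4 days before sacrifice. Tibiae were read by fluorescent-light histomorphometry.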

Experiment [12] relates to Rattus norvegicus. Nature of the experiment: Derived trabecular no measured using micro Computed Tomography(CT) after a dose of 6000 ug/kg in Vertebral Bone. Format: functional, Trabecula. The essentials: as §1
Experiment [13] concerns Rattus norvegicus. Nature of the experiment: Mineralizing apposition measured Histomorphometrically after a dose of 6000 ug/kg in […]. Format: functional.
Experiment [14] relates to Rattus norvegicus. In words: Bone Volume /Tissue Volume (%)measured Histomorphometrically after a dose of 6000 ug/kg in proximal tibial metaphysis. It is filed as functional. The essentials:
as §2

Experiment [15] concerns Rattus norvegicus. Nature of the experiment: Trabecular thickness measured Histomorphometrically after a dose of 6000 ug/kg in proximal tibial metaphysis. It is filed as functional, Trabecula. The essentials: as §3
Experiment [16] relates to Rattus norvegicus. Nature of the experiment: Periosteal mineralizing surface measured Histomorphometrically after a does of 6000 ug/kg in Tibial Diaphysis. Format: functional. The essentials: as §5
The subject of experiment [17] is Rattus norvegicus. In words: Mineral surface/bone surface measured Histomorphometrically after a dose of 6000 ug/kg in proximal tibial metaphysis. Format: functional. The essentials: as §4
For experiment [18], the system named is Rattus norvegicus. In words: Bone Formation rate/tissue vol measured Histomorphometrically after a does of 6000 ug/kg in proximal tibial metaphysis. It is filed as functional. The essentials:
as §2

Take `CCCCC[C@H](O)/C=C/[C@H]1[C@H](O)CC(=O)[C@@H]1C/C=C\CCCC(=O)O` [DINOPROSTONE]: the Endosteal eroded surface in the experiment on Rattus norvegicus [1] was determined as 0.79%. Besides, the Directly measured thickness in the experiment with Rattus norvegicus [2] worked out at 149 µm. The compound further gave a Connectivity density in the experiment on Rattus norvegicus [3] of 47.81 mm**-3. In the experiment on Rattus norvegicus [4], this compound returned an Endosteal mineralizing surface of 61.22%. In the experiment on Rattus norvegicus [5], the Derived trabecular thickness came out at 95.1 µm. Further, the Activity was 394.7% in the experiment with Rattus norvegicus [6]; 43.79% in the experiment with Rattus norvegicus [9]; 11.65% in the experiment on Rattus norvegicus [14]; 36.23% in the experiment with Rattus norvegicus [17]; 45.62% with Rattus norvegicus [18]. The compound also displayed a Trabecular no. with Rattus norvegicus [7] of 1.76. The Marrow area with Rattus norvegicus [8] came to 0.76 mm. Further, the Mineral apposition rate with Rattus norvegicus [10] amounted to 1.19 µm/day. In addition, the Tissue area in the experiment on Rattus norvegicus [11] worked out at 5.22 mm. In addition, the Derived trabecular number in the experiment with Rattus norvegicus [12] was 4.6 1/mm. In addition, the Mineralizing apposition rate with Rattus norvegicus [13] came to 1.33 µm/day. In the experiment on Rattus norvegicus [15], the Trabecular thickness is reported as 66.14. The compound also displayed a Periosteal mineralizing surface with Rattus norvegicus [16] of 58.37%.

Source of the values: ChEMBL document CHEMBL1134785, “Synthesis and biological evaluation of prostaglandin-F alkylphosphinic acid derivatives as bone anabolic agents for the treatment of osteoporosis” (J Med Chem, 2001).
